In ChEMBL document CHEMBL4130479, “Scalaradial Is a Potent Inhibitor of Transient Receptor Potential Melastatin 2 (TRPM2) Ion Channels” (J Nat Prod, 2017):
Activity calls are given as the source filed them. The calls are words filed in the database; no cut-off is given here.

How the values were obtained:
[1] = system: HEK293; test: Cytotoxicity against HEK293 cells assessed as cell death at 25 to 50 uM measured for 1 hr; assay type: cell-based; conditions: human, hek293, 1 h
[2] = target: T1, Transient receptor potential cation channel subfamily M member 2 (Homo sapiens, UniProt O94759); test: Inhibition of human FLAG-tagged TRPM2 expressed in HEK293 cells assessed as reduction in ADPR-induced intracellular calcium flux at 5 uM measured within 60 mins by whole cell patch clamp electrophysiology method; assay type: cell-based
T1 sequence (O94759 whole entry): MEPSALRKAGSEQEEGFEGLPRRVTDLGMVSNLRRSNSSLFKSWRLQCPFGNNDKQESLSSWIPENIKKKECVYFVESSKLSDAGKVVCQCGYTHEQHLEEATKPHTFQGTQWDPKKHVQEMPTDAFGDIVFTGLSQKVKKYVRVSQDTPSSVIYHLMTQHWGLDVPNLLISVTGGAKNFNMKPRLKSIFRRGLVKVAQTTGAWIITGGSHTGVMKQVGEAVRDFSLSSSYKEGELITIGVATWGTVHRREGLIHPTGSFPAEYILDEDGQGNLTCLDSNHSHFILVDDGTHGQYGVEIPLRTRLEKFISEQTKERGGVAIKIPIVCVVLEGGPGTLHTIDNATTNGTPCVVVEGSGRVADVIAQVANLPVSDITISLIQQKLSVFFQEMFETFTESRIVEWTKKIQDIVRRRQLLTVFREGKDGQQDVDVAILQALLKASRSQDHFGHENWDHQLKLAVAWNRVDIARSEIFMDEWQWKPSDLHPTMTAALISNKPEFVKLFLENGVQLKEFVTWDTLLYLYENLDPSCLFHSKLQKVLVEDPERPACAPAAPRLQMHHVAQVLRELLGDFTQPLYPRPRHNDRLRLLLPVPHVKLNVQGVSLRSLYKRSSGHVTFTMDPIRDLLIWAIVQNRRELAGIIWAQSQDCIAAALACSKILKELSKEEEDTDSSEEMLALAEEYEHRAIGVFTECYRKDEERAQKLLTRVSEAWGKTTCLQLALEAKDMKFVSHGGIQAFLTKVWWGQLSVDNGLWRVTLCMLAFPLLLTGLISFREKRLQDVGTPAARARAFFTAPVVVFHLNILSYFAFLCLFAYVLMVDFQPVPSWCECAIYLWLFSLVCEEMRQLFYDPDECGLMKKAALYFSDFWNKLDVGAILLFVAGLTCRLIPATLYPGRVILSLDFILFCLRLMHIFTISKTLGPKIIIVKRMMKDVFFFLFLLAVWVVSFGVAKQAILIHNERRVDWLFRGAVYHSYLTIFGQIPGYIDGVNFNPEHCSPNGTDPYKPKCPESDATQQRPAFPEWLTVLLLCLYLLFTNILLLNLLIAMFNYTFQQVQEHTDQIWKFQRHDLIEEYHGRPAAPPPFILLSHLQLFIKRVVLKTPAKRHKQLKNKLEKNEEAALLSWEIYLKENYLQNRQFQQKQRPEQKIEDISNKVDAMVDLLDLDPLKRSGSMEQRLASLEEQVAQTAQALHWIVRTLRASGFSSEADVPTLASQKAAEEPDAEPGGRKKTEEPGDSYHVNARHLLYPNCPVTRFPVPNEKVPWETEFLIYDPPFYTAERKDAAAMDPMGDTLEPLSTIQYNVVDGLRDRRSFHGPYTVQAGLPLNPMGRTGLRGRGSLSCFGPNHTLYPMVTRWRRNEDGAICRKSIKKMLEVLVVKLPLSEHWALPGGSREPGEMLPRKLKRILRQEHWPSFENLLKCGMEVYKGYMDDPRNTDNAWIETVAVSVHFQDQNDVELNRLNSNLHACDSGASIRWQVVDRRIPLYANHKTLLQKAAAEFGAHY
Procedure, shortened: (§1)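 TRPM2-HEK293 cells incubated with the sPLA2 inhibitors in standard external Ringer's. Whole-cell currents were recorded within the first 60 min using K-glutamate pipette with 100 μM ADPR. Current at −80 mV was normalized to same-day controls, n = 3–17.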

[3] = target: T1, Transient receptor potential cation channel subfamily M member 2; test: Inhibition of human FLAG-tagged TRPM2 expressed in HEK293 cells assessed as reduction in H2O2-induced intracellular calcium flux pretreated for 30 secs followed by H2O2 addition measured for 120 secs by […]; assay type: cell-based
[4] = target: T1, Transient receptor potential cation channel subfamily M member 2; test: Inhibition of human FLAG-tagged TRPM2 expressed in HEK293 cells assessed as reduction in ADPR-induced intracellular calcium flux at 20 uM measured within 60 mins by whole cell patch clamp electrophysiology method; assay type: cell-based
Procedure, shortened: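 Tetracycline-induced HEK293 cells stably carrying FLAG-human TRPM2 were incubated with inhibitor in standard external Ringer's (pH 7.2). Whole-cell recordings were made during the first 60 min at 21–25 °C. Pipette: K-glutamate with unbuffered Ca2+ plus 100 μM ADPR. Ramps ran −100 to +100 mV over 50 ms at 0.5 Hz. Current was taken at −80 mV as % of same-day controls (n = 3–17).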

[5] = target: T1, Transient receptor potential cation channel subfamily M member 2; test: Inhibition of human TRPM2 expressed in HEK293 cells assessed as reduction in ADPR-induced intracellular calcium flux at 0 mV holding potential by whole cell patch clamp electrophysiology method; assay type: cell-based
Procedure, shortened: (§2)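 Human FLAG-TRPM2 in HEK293 cells, induced with tetracycline for 6–9 h and incubated 30–60 min in external Ringer's (0.1–2 μM) before patching. Pipette was K-glutamate, Ca2+ buffered to 300 nM, with 100 μM ADPR. Ramps ran −100 to +100 mV from a 0 mV holding potential, 0.5 Hz.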

[6] = system: HEK293; test: Cytotoxicity against HEK293 cells assessed as effect on cell viability at 2 uM; assay type: cell-based; conditions: human, hek293, 2 µM
[7] = system: HEK293; test: Cytotoxicity against HEK293 cells assessed as cell blebbing at 2 uM; assay type: cell-based; conditions: human, hek293, 2 µM
[8] = system: HEK293; test: Cytotoxicity against HEK293 cells assessed as cell rounding at 2 uM; assay type: cell-based; conditions: human, hek293, 2 µM
[9] = system: HEK293; test: Cytotoxicity against HEK293 cells assessed as granule formation at 2 uM; assay type: cell-based; conditions: human, hek293, 2 µM
[10] = target: T1, Transient receptor potential cation channel subfamily M member 2; test: Inhibition of human FLAG-tagged TRPM2 expressed in HEK293 cells assessed as reduction in ADPR-induced intracellular calcium flux at 200 to 2000 nM measured after 60 mins by whole cell patch clamp electrophysiology method; assay type: cell-based
Procedure, shortened: (§3)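 HEK293 cells stably carrying tetracycline-inducible FLAG-human TRPM2, induced 6–9 h, preincubated 30–60 min with compound in external Ringer's, 21–25 °C. Whole-cell patch clamp used K-glutamate pipette solution with 100 μM ADPR and Ca2+ buffered to 300 nM. Ramps from −100 to +100 mV over 50 ms at 0.5 Hz.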

[11] = target: T1, Transient receptor potential cation channel subfamily M member 2; conditions: HEK293, 100 nM
[12] = system: HEK293; test: Cytotoxicity against HEK293 cells assessed as cell death at 5 to 10 uM measured for 1 hr; assay type: cell-based; conditions: human, hek293, 1 h
[13] = target: T1, Transient receptor potential cation channel subfamily M member 2; test: Inhibition of human FLAG-tagged TRPM2 expressed in HEK293 cells assessed as reduction in ADPR-induced intracellular calcium flux at 1 uM measured within 60 mins by whole cell patch clamp electrophysiology method; assay type: cell-based; procedure, shortened: as §1
[14] = target: Transient receptor potential cation channel subfamily V member 1 (Rattus norvegicus) (UniProt O35433); test: Inhibition of TRPV1 in rat INS-1 cells assessed as reduction in intracellular calcium flux at 500 nM measured within 60 mins by whole cell patch clamp method; assay type: cell-based
Transient receptor potential cation channel subfamily V member 1 (Rattus norvegicus), sequence (O35433 whole entry): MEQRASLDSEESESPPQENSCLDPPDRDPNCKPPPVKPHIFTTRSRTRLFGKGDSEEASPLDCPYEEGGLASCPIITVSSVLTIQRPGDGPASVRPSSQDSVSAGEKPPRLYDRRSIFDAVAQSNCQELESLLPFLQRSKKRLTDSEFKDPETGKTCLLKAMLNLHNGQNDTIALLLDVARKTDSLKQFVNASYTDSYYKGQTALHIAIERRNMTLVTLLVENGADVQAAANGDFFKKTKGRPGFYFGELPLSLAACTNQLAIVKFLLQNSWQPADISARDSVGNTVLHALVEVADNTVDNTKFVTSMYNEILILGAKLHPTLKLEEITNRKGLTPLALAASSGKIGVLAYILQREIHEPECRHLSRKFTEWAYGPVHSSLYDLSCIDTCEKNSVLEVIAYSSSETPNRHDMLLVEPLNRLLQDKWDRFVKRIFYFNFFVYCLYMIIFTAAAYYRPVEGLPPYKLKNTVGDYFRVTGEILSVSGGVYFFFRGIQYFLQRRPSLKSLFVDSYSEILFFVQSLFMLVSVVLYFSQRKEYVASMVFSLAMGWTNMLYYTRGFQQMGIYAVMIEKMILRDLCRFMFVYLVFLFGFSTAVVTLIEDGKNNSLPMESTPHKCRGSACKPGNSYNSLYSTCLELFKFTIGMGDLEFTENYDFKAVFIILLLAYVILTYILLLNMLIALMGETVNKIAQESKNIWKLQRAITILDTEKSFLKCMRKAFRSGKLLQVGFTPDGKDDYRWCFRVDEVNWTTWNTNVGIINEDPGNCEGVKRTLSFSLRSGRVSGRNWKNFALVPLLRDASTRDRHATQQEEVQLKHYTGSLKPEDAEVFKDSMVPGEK
Procedure, shortened: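 Endogenous TRPV1-like currents in INS-1 cells, preincubated in external solution and recorded within 60 min. Pipette was Cs-glutamate with Ca2+ unbuffered. Current was activated by 10 μM capsaicin in the bath. Ramps ran −100 to +100 mV, 50 ms, 0.5 Hz.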

[15] = Inhibition of recombinant human sPLA2 using [1-14C]oleate-labelled autoclaved Escherichia coli as substrate measured after 15 mins
[16] = system: INS1; test: Cytotoxicity against rat INS-1 cells assessed as cell blebbing; assay type: cell-based
Procedure, shortened: (§4)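 INS-1 cells (RPMI, 10% FBS, 37 °C, 5% CO2) kept under continual scalaradial exposure in standard external solution during whole-cell patching. Cells were scored by eye for rounding, granule formation and blebbing over at least 1 h.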

[17] = target: T1, Transient receptor potential cation channel subfamily M member 2; test: Inhibition of human FLAG-tagged TRPM2 expressed in HEK293 cells assessed as reduction in ADPR-induced intracellular calcium flux at 2 uM by whole cell patch clamp electrophysiology method; assay type: cell-based; conditions: TDE = time-dependent effect
[18] = target: T1, Transient receptor potential cation channel subfamily M member 2; test: Inhibition of human FLAG-tagged TRPM2 expressed in HEK293 cells assessed as reduction in ADPR-induced intracellular calcium flux after 30 to 60 mins by whole cell patch clamp electrophysiology method; assay type: cell-based; procedure, shortened: as §2
[19] = target: T1, Transient receptor potential cation channel subfamily M member 2; test: Inhibition of human FLAG-tagged TRPM2 expressed in HEK293 cells assessed as reduction in ADPR-induced intracellular calcium flux at 2 uM treated for 6 hrs followed by compound washout measured within 5 mins by whole cell patch clamp electrophysiology method; assay type: cell-based
[20] = system: INS1; test: Cytotoxicity against rat INS-1 cells assessed as granule formation; assay type: cell-based; procedure, shortened: as §4
[21] = target: Transient receptor potential cation channel subfamily M member 7 (Mus musculus) (UniProt Q923J1); test: Inhibition of mouse FLAG-tagged TRPM7 expressed in HEK293 cells assessed as reduction in BAPTA-induced intracellular calcium flux at 0.1 to 2 uM by whole cell patch clamp electrophysiology method; assay type: cell-based; conditions: TDE = time-dependent effect
Procedure, shortened: (§5)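 Mouse FLAG-TRPM7 in HEK293 cells, induced with tetracycline for 19–22 h and incubated with 100 nM–2 μM compound in culture medium from 15 min (maximum 60 min) before patching. Pipette was K-glutamate with 10 mM K-BAPTA. Ramps ran −100 to +100 mV, 0.5 Hz. Current at +80 mV and 200 s was normalized, and IC50 came from a fit.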

[22] = target: Transient receptor potential cation channel subfamily M member 2 (Rattus norvegicus, UniProt E9PTA2); test: Inhibition of TRPM2 in rat INS-1 cells assessed as reduction in ADPR-induced intracellular calcium flux measured after 60 mins by whole cell patch clamp electrophysiology method; assay type: cell-based
Procedure, shortened: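 Whole-cell TRPM2 currents in INS-1 cells at 21–25 °C. Pipette was Cs-glutamate with ADPR and no Ca2+ chelator. Compound (10 nM–2 μM) in external Ringer's, recorded within the first 60 min of incubation. Ramps ran −100 to +100 mV, 50 ms, 0.5 Hz. Current at −80 mV and 50 s was normalized to control, and IC50 came from a dose–response fit.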

[23] = system: INS1; test: Cytotoxicity against rat INS-1 cells at 500 nM measured for 1 hr; assay type: cell-based; conditions: ins1, 1 h, 0.5 µM; procedure, shortened: as §4
[24] = target: ORAI1/STIM1 (Homo sapiens) (UniProt Q96D31+Q13586); test: Inhibition of EGFP-tagged Orai1/STIM1 (unknown origin) expressed in HEK293 cells assessed as reduction in BAPTA-induced calcium release activated calcium channel currents at 2 uM after 30 to 60 mins by whole cell patch clamp method; assay type: cell-based
ORAI1/STIM1 (Homo sapiens), sequence (Q13586 23-685 partner limits assumed): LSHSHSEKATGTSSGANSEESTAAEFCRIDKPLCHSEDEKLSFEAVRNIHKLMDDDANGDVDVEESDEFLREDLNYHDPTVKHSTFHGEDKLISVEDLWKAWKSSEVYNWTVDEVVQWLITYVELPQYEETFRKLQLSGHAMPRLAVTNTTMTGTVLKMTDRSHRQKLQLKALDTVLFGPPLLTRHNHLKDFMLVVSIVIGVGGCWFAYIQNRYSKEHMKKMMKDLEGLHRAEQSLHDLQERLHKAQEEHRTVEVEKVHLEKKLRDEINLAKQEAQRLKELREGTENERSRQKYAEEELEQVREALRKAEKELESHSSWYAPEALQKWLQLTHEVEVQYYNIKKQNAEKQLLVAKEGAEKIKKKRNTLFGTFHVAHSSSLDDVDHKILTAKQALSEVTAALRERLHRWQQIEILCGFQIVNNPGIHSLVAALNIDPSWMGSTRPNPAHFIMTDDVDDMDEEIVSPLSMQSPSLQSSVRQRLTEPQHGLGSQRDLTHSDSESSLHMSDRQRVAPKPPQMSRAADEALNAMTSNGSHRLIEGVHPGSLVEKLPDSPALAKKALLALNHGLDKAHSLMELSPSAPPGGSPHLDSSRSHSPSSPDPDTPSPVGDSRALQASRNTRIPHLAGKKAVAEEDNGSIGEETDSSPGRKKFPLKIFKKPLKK
ORAI1/STIM1 (Homo sapiens), sequence (Q96D31 whole entry): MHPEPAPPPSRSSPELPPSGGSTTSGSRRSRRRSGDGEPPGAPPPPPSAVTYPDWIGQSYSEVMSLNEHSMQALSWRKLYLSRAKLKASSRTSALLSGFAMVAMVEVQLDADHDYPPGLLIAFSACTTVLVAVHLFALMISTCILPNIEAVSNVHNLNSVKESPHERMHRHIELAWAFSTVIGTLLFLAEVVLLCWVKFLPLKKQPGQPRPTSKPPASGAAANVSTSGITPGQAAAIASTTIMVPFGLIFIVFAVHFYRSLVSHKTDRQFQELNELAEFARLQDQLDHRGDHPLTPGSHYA
Procedure, shortened: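 HEK293 cells stably expressing STIM1 and transiently transfected with CRACM1 (Orai1)-IRES-EGFP, recorded 24–48 h after transfection and picked by EGFP. Cells were exposed for 30–60 min. External solution held 10 mM CaCl2 (NaCl/TEA-based, pH 7.2). Pipette was Cs-glutamate with 20 mM Cs-BAPTA and 20 μM IP3. Ramps ran −150 to +150 mV over 50 ms at 0.5 Hz, read at −80 mV.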

[25] = target: Transient receptor potential cation channel subfamily M member 7 (Mus musculus, UniProt Q923J1); test: Inhibition of mouse FLAG-tagged TRPM7 expressed in HEK293 cells assessed as reduction in BAPTA-induced intracellular calcium flux after 15 to 60 mins by whole cell patch clamp electrophysiology method; assay type: cell-based; procedure, shortened: as §5
[26] = system: INS1; test: Cytotoxicity against rat INS-1 cells assessed as cell rounding; assay type: cell-based; procedure, shortened: as §4
[27] = target: T2, Phospholipase A2 (Apis mellifera, UniProt P00630); test: Inhibition of bee venom PLA2
T2 sequence (P00630 whole entry): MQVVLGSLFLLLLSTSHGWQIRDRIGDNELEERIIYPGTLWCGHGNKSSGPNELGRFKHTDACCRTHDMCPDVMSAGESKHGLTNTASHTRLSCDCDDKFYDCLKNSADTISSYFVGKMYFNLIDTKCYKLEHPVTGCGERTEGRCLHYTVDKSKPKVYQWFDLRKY

[28] = target: Transient receptor potential cation channel subfamily M member 4 (Homo sapiens) (UniProt Q8TD43); test: Inhibition of TRPM4 in human Jurkat T cells assessed as reduction in intracellular calcium flux at 500 nM within 60 mins by whole cell patch clamp electrophysiology method; assay type: cell-based
Transient receptor potential cation channel subfamily M member 4 (Homo sapiens), sequence (Q8TD43 whole entry): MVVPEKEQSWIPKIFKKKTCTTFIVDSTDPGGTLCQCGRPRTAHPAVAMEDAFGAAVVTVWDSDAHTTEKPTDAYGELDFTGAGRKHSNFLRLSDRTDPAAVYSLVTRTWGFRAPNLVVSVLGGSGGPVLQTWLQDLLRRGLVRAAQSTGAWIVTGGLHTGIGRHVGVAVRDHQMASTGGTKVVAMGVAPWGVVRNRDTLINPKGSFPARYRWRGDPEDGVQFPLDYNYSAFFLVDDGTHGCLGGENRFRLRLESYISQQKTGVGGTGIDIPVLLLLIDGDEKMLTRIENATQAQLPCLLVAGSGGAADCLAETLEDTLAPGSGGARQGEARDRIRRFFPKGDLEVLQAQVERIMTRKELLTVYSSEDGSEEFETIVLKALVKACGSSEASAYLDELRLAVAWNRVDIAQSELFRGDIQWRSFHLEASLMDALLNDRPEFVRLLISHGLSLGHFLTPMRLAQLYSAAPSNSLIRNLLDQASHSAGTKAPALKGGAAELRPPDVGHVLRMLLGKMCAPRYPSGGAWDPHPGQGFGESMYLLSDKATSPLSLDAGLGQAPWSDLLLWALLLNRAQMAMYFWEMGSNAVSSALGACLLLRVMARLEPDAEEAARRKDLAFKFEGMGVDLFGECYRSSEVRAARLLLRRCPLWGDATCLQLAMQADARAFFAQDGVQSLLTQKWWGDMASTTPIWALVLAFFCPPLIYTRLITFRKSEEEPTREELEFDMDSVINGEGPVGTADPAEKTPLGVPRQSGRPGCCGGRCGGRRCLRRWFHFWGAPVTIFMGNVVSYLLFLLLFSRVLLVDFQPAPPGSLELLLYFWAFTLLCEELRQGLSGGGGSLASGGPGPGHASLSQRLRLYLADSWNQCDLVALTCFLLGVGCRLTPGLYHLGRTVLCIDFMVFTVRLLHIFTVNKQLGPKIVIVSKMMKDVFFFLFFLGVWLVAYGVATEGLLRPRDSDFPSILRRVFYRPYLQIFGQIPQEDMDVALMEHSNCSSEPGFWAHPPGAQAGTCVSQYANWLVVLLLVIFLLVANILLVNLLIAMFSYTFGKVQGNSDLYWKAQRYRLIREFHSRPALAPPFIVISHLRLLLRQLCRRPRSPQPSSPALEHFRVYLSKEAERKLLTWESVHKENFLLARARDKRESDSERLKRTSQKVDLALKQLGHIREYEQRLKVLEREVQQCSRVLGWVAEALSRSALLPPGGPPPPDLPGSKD
Procedure, shortened: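 Endogenous TRPM4-like currents in Jurkat T cells, preincubated in standard external solution and recorded within 60 min. Pipette was Cs-glutamate with intracellular Ca2+ clamped to 2 μM. Ramps ran −100 to +100 mV over 50 ms at 0.5 Hz, and current was normalized and plotted against time.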

[29] = system: HEK293; test: Cytotoxicity against HEK293 cells assessed as cell rounding at 200 nM; assay type: cell-based; conditions: human, hek293, 0.2 µM
Procedure, shortened: (§6)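 Tetracycline-induced human TRPM2-HEK293 cells preincubated 60 min with compound in serum-containing medium, then moved to standard external Ringer's with compound still present for whole-cell recording ([…] internal). Cells scored by eye for rounding, granule formation and blebbing.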

[30] = target: T1, Transient receptor potential cation channel subfamily M member 2; test: Inhibition of human FLAG-tagged TRPM2 expressed in HEK293 cells assessed as reduction in ADPR-induced intracellular […] at 20 to 200 nM measured after 60 mins by whole cell patch clamp electrophysiology method; assay type: cell-based; procedure, shortened: as §3
[31] = system: HEK293; test: Cytotoxicity against HEK293 cells assessed as effect on cell viability at 200 nM; assay type: cell-based; conditions: human, hek293, 0.2 µM; procedure, shortened: as §6
[32] = system: HEK293; test: Cytotoxicity against HEK293 cells assessed as cell blebbing at 200 nM; assay type: cell-based; conditions: human, hek293, 0.2 µM; procedure, shortened: as §6
[33] = system: HEK293; test: Cytotoxicity against HEK293 cells assessed as granule formation at 200 nM; assay type: cell-based; conditions: human, hek293, 0.2 µM; procedure, shortened: as §6

## O=C(O)CC[C@@H](Cc1ccc(OCc2ccccc2)cc1)NC(=O)CCCCCCc1ccccc1
[1]
  Activity: Toxic
[2]
  inhibition: inactive

## O=C1NCCc2c(OCCCCN3CCCCC3)cccc21
[3]
  IC50: 600 nM
[4]
  inhibition: inactive

## CCCCCc1ccc(/C=C/C(=O)Nc2ccccc2C(=O)O)cc1
[5]
  IC50: 4500 nM

## O=c1[nH]c2ccccc2n1C1CCN(Cc2ccc(-c3nc4cc5[nH]cnc5cc4nc3-c3ccccc3)cc2)CC1
[6]
  Activity: Toxic
[7]
  Activity: Toxic
[8]
  Activity: Toxic
[9]
  Activity: Toxic
[10]
  inhibition: inactive

## CN(C)CC(=O)Nc1ccc2[nH]c(=O)c3ccccc3c2c1
[3]
  IC50: 25 nM
[11]
  inhibition: inactive

## CCCCCCCCCCCCCCCCOCC(COCC)OP(=O)([O-])OC.[Li+] (stereo not given)
[12]
  Activity: Toxic
[13]
  inhibition: inactive

## CC(=O)O[C@H]1C[C@@H]2[C@@]3(C)CCCC(C)(C)[C@@H]3CC[C@@]2(C)[C@@H]2CC=C(C=O)[C@H](C=O)[C@@]12C [SCALARADIAL]
[14]
  inhibition: inactive
[15]
  IC50: 5400 nM
[16]
  Activity: Toxic
[17]
  inhibition: Tde
[18]
  IC50: 210 nM
  inhibition: Dose-dependent effect
[19]
  inhibition: inactive
[20]
  Activity: Toxic
[21]
  inhibition: Tde
[22]
  IC50: 330 nM
[23]
  Activity: Non-Toxic
[24]
  inhibition: inactive
[25]
  IC50: 760 nM
[26]
  Activity: Toxic
[27]
  IC50: 70 nM
[28]
  inhibition: inactive

## COC[C@H]1OC(=O)c2coc3c2[C@@]1(C)C1=C(C3=O)[C@@H]2CCC(=O)[C@@]2(C)C[C@H]1OC(C)=O [WORTMANNIN]
[29]
  Activity: Toxic
[30]
  inhibition: inactive
[31]
  Activity: Toxic
[32]
  Activity: Toxic
[33]
  Activity: Toxic
